Experimental findings from paper PMC2191409 (The Journal of Experimental Medicine, 1994) are described below.

This experiment relates to MZ2-MEL.61 cells (D-) expressing HLA-A1. Nature of the experiment: Peptide sensitization assay. To be noted: CTL clone 20/38. The experiment is classed as cell-based, human. In short, it runs like this: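 Target cells (MZ2-MEL.61, antigen-loss D− variant, HLA-A1+) were 51Cr-labelled for 1 h at 37°C and washed extensively. 1,000 cells/well were preincubated 30 min at 37°C with various concentrations of synthetic test peptide (>90% HPLC purity; stock in 0.02 M PBS). CTL 20/38 were then added in equal volume at E/T 10:1. Chromium release was read after 4 h at 37°C. D+ and D− MZ2-MEL cells without peptide served as reference.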

Consider EVDPIGHVY [MAGE-6 derived peptide], for which the “Recognition by the anti-MZ2-D CTL clone” value is “not recognized”.
